Measurements taken from ChEMBL document CHEMBL2150901, “Synthesis and biological activity of tricyclic cycloalkylimidazo-, pyrimido- and diazepinopurinediones” (Eur J Med Chem, 2011).
Blank lines part the entries; values can stand above or below the compound they belong to. Activity calls are given as the source filed them. The rule behind the calls is not given here.

Columns and labels:
[1] = target: T1, Adenosine receptor A1 (Homo sapiens, UniProt P30542); assay: Displacement of [3H]CCPA from human recombinant adenosine A1 receptor expressed in CHO cells; assay type: cell-based
T1 sequence (P30542 whole entry): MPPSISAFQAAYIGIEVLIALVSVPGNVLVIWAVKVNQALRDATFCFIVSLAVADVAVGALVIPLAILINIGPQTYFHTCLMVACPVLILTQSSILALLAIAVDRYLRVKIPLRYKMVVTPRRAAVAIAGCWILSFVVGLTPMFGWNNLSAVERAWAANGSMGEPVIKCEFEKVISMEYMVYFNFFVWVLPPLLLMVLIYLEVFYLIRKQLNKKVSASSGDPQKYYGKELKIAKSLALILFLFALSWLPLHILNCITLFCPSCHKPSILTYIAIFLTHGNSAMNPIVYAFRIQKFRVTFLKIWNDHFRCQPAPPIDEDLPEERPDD

[2] = target: T2, Adenosine receptor A3 (Homo sapiens, UniProt P0DMS8); assay: Displacement of [3H]PSB-11 from human recombinant adenosine A3 receptor expressed in CHO cells; assay type: cell-based
T2 sequence (P0DMS8 whole entry): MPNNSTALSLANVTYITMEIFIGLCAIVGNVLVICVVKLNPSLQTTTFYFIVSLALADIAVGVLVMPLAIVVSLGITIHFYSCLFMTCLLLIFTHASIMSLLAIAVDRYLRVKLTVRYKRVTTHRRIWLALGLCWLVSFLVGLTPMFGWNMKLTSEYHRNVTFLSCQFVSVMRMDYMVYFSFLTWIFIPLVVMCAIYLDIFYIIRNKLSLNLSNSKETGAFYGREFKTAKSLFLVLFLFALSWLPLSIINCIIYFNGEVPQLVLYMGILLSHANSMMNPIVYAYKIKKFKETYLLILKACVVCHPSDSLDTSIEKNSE

[3] = target: T3, Adenosine receptor A2b (Homo sapiens) (UniProt P29275); details: CHO, 10 uM
T3 sequence (whole entry): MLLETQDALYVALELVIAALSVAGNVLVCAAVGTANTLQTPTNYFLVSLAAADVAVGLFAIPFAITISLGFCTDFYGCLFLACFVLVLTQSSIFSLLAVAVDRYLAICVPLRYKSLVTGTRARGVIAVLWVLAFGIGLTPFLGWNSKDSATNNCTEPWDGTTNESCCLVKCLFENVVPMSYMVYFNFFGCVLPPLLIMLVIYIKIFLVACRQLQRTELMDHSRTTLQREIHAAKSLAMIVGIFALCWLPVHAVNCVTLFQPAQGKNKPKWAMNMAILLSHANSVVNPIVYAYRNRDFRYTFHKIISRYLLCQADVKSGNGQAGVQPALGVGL

[4] = target: T4, Adenosine receptor A1 (Rattus norvegicus, UniProt P25099); assay: Displacement of [3H]CCPA from adenosine A1 receptor in rat brain cortical membrane; assay type: cell membranes
T4 sequence (P25099 whole entry): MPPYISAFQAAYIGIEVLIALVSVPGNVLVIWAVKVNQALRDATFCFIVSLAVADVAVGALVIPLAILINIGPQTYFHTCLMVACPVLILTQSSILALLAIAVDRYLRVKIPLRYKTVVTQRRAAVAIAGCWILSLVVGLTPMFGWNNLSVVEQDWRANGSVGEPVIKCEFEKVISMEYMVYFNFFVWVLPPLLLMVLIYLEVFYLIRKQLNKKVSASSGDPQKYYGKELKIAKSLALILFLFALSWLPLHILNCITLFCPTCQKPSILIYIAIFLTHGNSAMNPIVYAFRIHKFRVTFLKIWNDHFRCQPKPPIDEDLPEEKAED

[5] = tested on: Mus musculus; assay: Anticonvulsant activity in F1 albino mouse assessed as protection against maximal electroshock-induced seizures at 300 mg/kg, ip after 1 hr; assay type: functional, organism-based; parameters: dose 300 mg/kg
Procedure, shortened: (§1)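 Male albino F-1 mice (18–25 g), groups of 1–5 (rotorod 2–8). Compound given ip as a suspension in 0.5% methylcellulose at 30, 100 and 300 mg/kg. Seizures by maximal electroshock or subcutaneous pentylenetetrazole; neurotoxicity by rotorod. Read at 0.5 and 4 h, with some at 0.25, 1 and 2 h. Value is the minimum active dose, with protected (or toxic)/tested animals.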

[6] = target: T5, Adenosine receptor A2b (Homo sapiens, UniProt P29275); assay: Displacement of [3H]ZM241385 from human adenosine A2B receptor expressed in CHO cells; assay type: cell-based
T5 sequence (P29275 whole entry): T3 sequence (whole entry)

[7] = tested on: Mus musculus; assay: Anticonvulsant activity in F1 albino mouse assessed as protection against subcutaneous pentylenetetrazole-induced seizures at 300 mg/kg, ip after 1 hr; assay type: functional, organism-based; parameters: dose 300 mg/kg; procedure, shortened: as §1
[8] = tested on: Mus musculus; assay: Anticonvulsant activity in F1 albino mouse assessed as protection against subcutaneous pentylenetetrazole-induced seizures at 300 mg/kg, ip after 0.25 hrs; assay type: functional, organism-based; parameters: dose 300 mg/kg; procedure, shortened: as §1
[9] = species: Rattus norvegicus; assay: Selectivity ratio of Ki for adenosine A1 receptor in rat brain cortical membrane to Ki for adenosine A2A receptor in rat brain striatal membrane; assay type: cell membranes
Procedure, shortened: (§2)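 Ki ratios from radioligand competition binding. Rat A1 used brain cortical membranes and rat A2A used brain striatal membranes. Human A1 and A2A used membranes of CHO cells expressing the receptors. A1 radioligand [³H]CCPA; A2A radioligand [³H]MSX-2. Potent compounds were tested at 6–7 concentrations spanning 3 orders of magnitude.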

[10] = tested on: Mus musculus; assay: Neurotoxicity in F1 albino mouse assessed as minimal motor impairment at 300 mg/kg, ip after 0.25 hrs by rotorod test; assay type: toxicity, organism-based; parameters: dose 300 mg/kg, route intraperitoneal; details: in vivo; procedure, shortened: as §1
[11] = target: T6, Adenosine receptor A1 (Homo sapiens) (UniProt P30542); assay: Displacement of [3H]CCPA from human recombinant adenosine A1 receptor expressed in CHO cells at 10 uM; assay type: cell-based
T6 sequence (whole entry): T1 sequence (P30542 whole entry)
Procedure, shortened: (§3)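 CHO cell membranes expressing the human receptor. Radioligands: A1 [3H]CCPA; A2B [3H]ZM241385 or [3H]PSB-603; A3 [3H]PSB-11. […] Potent compounds run at 6–7 concentrations spanning 3 orders of magnitude; Ki ± SEM.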

[12] = target: T7, Adenosine receptor A2a (Homo sapiens, UniProt P29274); assay: Displacement of [3H]MSX-2 from human recombinant adenosine A2A receptor expressed in CHO cells; assay type: cell-based
T7 sequence (P29274 whole entry): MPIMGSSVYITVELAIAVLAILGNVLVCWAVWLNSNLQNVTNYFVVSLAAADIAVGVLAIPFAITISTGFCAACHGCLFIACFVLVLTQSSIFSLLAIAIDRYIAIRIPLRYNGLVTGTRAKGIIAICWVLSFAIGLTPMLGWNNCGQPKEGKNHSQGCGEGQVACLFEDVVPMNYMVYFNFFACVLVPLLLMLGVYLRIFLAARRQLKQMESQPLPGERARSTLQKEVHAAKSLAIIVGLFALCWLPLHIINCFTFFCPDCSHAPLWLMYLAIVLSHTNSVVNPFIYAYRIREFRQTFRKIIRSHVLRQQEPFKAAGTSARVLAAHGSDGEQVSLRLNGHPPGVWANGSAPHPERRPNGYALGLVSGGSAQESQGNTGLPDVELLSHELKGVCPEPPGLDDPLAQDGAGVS

[13] = tested on: Mus musculus; assay: Neurotoxicity in F1 albino mouse assessed as minimal motor impairment at 100 mg/kg, ip after 0.5 hrs by rotorod test; assay type: toxicity, organism-based; parameters: dose 100 mg/kg, route intraperitoneal; details: in vivo; procedure, shortened: as §1
[14] = tested on: Mus musculus; assay: Anticonvulsant activity in F1 albino mouse assessed as protection against maximal electroshock-induced seizures at 300 mg/kg, ip after 0.25 hrs; assay type: functional, organism-based; parameters: dose 300 mg/kg; procedure, shortened: as §1
[15] = target: Adenosine receptor A2a (Rattus norvegicus, UniProt P30543); assay: Displacement of [3H]MSX-2 from adenosine A2A receptor in rat brain striatal membrane; assay type: cell membranes
Adenosine receptor A2a (Rattus norvegicus, UniProt P30543), sequence (P30543 whole entry): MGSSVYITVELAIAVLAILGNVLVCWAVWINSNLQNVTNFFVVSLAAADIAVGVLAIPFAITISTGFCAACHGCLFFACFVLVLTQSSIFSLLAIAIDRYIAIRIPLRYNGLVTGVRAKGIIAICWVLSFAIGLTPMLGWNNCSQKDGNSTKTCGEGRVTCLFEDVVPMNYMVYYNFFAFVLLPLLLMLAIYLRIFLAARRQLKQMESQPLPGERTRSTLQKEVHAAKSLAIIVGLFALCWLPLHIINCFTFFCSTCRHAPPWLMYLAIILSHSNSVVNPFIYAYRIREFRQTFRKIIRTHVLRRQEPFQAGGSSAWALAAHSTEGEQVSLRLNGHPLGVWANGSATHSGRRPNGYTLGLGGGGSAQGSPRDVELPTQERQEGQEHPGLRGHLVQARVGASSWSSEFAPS

[16] = tested on: CHO; assay: Selectivity ratio of Ki for human recombinant adenosine A2A receptor expressed in CHO cells to Ki for adenosine A2A receptor in rat brain striatal membrane; assay type: cell-based; procedure, shortened: as §2
[17] = tested on: Mus musculus; assay: Anticonvulsant activity in F1 albino mouse assessed as protection against maximal electroshock-induced seizures at 300 mg/kg, ip after 0.5 hrs; assay type: functional, organism-based; parameters: dose 300 mg/kg; procedure, shortened: as §1
[18] = tested on: Mus musculus; assay: Neurotoxicity in F1 albino mouse assessed as minimal motor impairment at 300 mg/kg, ip after 1 hr by rotorod test; assay type: toxicity, organism-based; parameters: dose 300 mg/kg, route intraperitoneal; details: in vivo; procedure, shortened: as §1
[19] = tested on: Mus musculus; assay: Anticonvulsant activity in F1 albino mouse assessed as protection against subcutaneous pentylenetetrazole-induced seizures at 300 mg/kg, ip after 4 hrs; assay type: functional, organism-based; parameters: dose 300 mg/kg; procedure, shortened: as §1
[20] = target: T3, Adenosine receptor A2b (Homo sapiens); assay: Displacement of [3H]ZM241385 from human adenosine A2B receptor expressed in CHO cells at 10 uM; assay type: cell-based; procedure, shortened: as §3
[21] = tested on: Mus musculus; assay: Anticonvulsant activity in F1 albino mouse assessed as protection against maximal electroshock-induced seizures at 300 mg/kg, ip after 4 hrs; assay type: functional, organism-based; parameters: dose 300 mg/kg; procedure, shortened: as §1
[22] = target: T7, Adenosine receptor A2a; details: CHO, 10 uM
[23] = tested on: Mus musculus; assay: Anticonvulsant activity in F1 albino mouse assessed as protection against subcutaneous pentylenetetrazole-induced seizures at 300 mg/kg, ip after 0.5 hrs; assay type: functional, organism-based; parameters: dose 300 mg/kg; procedure, shortened: as §1
[24] = tested on: Mus musculus; assay: Neurotoxicity in F1 albino mouse assessed as minimal motor impairment at 300 mg/kg, ip after 4 hrs by rotorod test; assay type: toxicity, organism-based; parameters: dose 300 mg/kg, route intraperitoneal; details: in vivo; procedure, shortened: as §1
[25] = target: T8, Adenosine receptor A3 (Homo sapiens) (UniProt P0DMS8); assay: Displacement of [3H]PSB-11 from human recombinant adenosine A3 receptor expressed in CHO cells at 10 uM; assay type: cell-based; procedure, shortened: as §3
T8 sequence (whole entry): T2 sequence (P0DMS8 whole entry)

[26] = tested on: Rattus norvegicus; assay: Anticonvulsant activity in po dosed Sprague-Dawley albino rat assessed as protection against subcutaneous pentylenetetrazole-induced seizures; assay type: functional
[27] = tested on: Rattus norvegicus; assay: Anticonvulsant activity in po dosed Sprague-Dawley albino rat assessed as protection against maximal electroshock-induced seizures; assay type: functional

Ki [1]: 2.07 µM
Ki [2]: 4.47 µM
inhibition [3]: 47%
SMILES: CCn1c(=O)c2c(nc(/C=C/c3ccc(OC)c(OC)c3)n2C)n(CC)c1=O [ISTRADEFYLLINE]

Ki [4]: 4.87 µM
Ki [6]: > 10 µM
Ratio Ki [9]: 3
inhibition [11]: 16%
Ki [12]: > 10 µM
Ki [15]: 1.74 µM
Ki [1]: > 10 µM
inhibition [20]: 29%
inhibition [22]: 8%
Ki [2]: > 10 µM
inhibition [25]: 28%
SMILES: CC(=O)OC1CCC(N2CCCCn3c2nc2c3c(=O)n(C)c(=O)n2C)CC1 (mixture of isomers)
Activity [5]: inactive
Activity [7]: inactive
Activity [8]: inactive
Activity [10]: Non-toxic
Activity [13]: Non-toxic
Activity [14]: inactive
Ratio Ki [16]: 5
Activity [17]: inactive
Activity [18]: Non-toxic
Activity [19]: inactive
Activity [21]: inactive
Activity [23]: Active
Activity [24]: Non-toxic

SMILES: CCCC(CCC)C(=O)O [VALPROIC ACID]
ED50 [26]: 209 mg/kg
ED50 [27]: 287 mg/kg
